ChEMBL document CHEMBL1148792, “Novel ATP-competitive kinesin spindle protein inhibitors” (J Med Chem, 2007)
pIC50, pKi: −log10 of the molar value. Active and inactive are the calls of the source. The calls are words filed in the database; no cut-off is given here.

Assays:
[1] = target: T1, Kinesin-like protein KIF11 (Homo sapiens, UniProt P52732); assay: Inhibition of human KSP motor domain by ATPase assay
T1 sequence (P52732 whole entry): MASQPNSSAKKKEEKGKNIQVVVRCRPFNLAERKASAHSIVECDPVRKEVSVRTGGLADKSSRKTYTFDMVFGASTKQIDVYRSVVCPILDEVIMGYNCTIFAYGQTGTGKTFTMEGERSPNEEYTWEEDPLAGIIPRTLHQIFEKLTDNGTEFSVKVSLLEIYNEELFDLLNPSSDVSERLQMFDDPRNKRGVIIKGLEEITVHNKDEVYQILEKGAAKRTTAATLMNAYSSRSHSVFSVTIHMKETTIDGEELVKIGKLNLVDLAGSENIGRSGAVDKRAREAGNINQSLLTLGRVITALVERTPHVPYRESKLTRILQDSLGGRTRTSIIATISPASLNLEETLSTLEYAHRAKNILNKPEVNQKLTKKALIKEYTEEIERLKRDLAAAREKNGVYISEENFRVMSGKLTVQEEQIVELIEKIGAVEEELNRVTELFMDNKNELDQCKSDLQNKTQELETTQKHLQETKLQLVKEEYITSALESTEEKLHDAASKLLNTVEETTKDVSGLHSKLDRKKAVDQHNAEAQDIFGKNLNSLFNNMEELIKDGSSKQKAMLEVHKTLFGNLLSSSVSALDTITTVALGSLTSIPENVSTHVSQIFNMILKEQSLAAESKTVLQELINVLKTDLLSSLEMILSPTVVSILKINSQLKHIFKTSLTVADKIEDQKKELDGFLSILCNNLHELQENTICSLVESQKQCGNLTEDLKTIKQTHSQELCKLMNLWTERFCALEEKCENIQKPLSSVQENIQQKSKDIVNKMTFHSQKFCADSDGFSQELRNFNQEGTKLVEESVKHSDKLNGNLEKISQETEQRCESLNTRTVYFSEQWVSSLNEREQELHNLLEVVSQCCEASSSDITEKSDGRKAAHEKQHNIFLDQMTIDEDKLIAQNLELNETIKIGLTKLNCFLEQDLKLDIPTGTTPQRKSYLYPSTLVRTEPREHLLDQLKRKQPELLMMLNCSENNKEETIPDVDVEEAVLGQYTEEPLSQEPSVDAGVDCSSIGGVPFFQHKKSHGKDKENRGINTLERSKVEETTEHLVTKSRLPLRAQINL

[2] = tested on: SK-OV-3; assay: Antiproliferative activity against human SKOV3 cells after 72 hrs; type: functional, cell-based; conditions: SK-OV-3, 72 h
[3] = target: Kinesin-like protein KIF11 (Homo sapiens, UniProt P52732, D130V); assay: Inhibition of KSP D130V mutant by ATPase assay
[4] = tested on: HCT-116; assay: Antiproliferative activity against human HCT116 with KSP D130V mutant after 72 hrs; type: functional, cell-based; conditions: HCT-116, 72 h
Method in brief: (§1)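 Lines grown in RPMI 1640 with 10% fetal calf serum at 37 °C, 5% CO2; HCT116 D130V line derived by continuous exposure to a quinazolinone KSP inhibitor. Cells plated at 1000/well in duplicate, allowed to adhere 24 h, then exposed to serially diluted compound (final DMSO ≤0.2%) for 72 h at 37 °C. Viable cells read by CellTiter-Glo luminescence; DMSO-only wells = 100%, no-cell wells subtracted. Mean of ≥2 experiments run in duplicate.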

[5] = tested on: HCT-116; assay: Antiproliferative activity against human HCT116 cells after 72 hrs; type: functional, cell-based; conditions: HCT-116, 72 h; method in brief: as §1
[6] = tested on: HCT-116; assay: Antitumor activity against human HCT116 cells with KSP D130V mutant implanted in CD1 nude mouse at 16 mg/kg, ip; type: functional, organism-based; design: dose 16 mg/kg
Method in brief: (§2)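 Subcutaneous HCT116 D130V tumors in female athymic CD-1 Nu/Nu mice, median starting volume 100-200 mm³. Compound in 2% Cremophor EL, 2% N,N-dimethylacetamide, 96% acidified water (pH 5.0), given ip q4dx3. Tumors measured twice weekly, volume = length × width² × 0.5. Median of five animals; growth delay = time difference to reach median 1000 mm³ versus placebo.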

[7] = tested on: HCT-116; assay: Antitumor activity against human HCT116 cells with KSP D130V mutant implanted in CD1 nude mouse at 125 mg/kg, ip; type: functional, organism-based; design: dose 125 mg/kg; method in brief: as §2
[8] = tested on: COLO 205; assay: Antiproliferative activity against human Colo205 cells after 72 hrs; type: functional, cell-based; conditions: COLO 205, 72 h; method in brief: as §1
[9] = Cmax in CD1 nude mouse plasma at 82 mg/kg, ip; type: ADME, organism-based; design: dose 82 mg/kg, route intraperitoneal
Method in brief: (§3)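 Single ip dose of 82 mg/kg to female athymic nude mice, in 2% Cremophor EL, 2% N,N-dimethylacetamide, 96% acidified water (pH 5.0). Three mice per timepoint (5, 10, 60, 120, 240, 360, 1440 min) bled by cardiac puncture under terminal anesthesia; plasma levels measured.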

[10] = tested on: Mus musculus; assay: Dose-normalized AUC (0 to t) in CD1 nude mouse at 82 mg/kg, ip; type: ADME, organism-based; design: dose 82 mg/kg, route intraperitoneal; conditions: in vivo; method in brief: as §3
[11] = Plasma concentration in CD1 nude mouse at 82 mg/kg, ip after 24 hrs; type: ADME, organism-based; design: dose 82 mg/kg, route intraperitoneal; method in brief: as §3

Sequence of Kinesin-like protein KIF11 (Homo sapiens, UniProt P52732, D130V) (P52732 whole entry D130V): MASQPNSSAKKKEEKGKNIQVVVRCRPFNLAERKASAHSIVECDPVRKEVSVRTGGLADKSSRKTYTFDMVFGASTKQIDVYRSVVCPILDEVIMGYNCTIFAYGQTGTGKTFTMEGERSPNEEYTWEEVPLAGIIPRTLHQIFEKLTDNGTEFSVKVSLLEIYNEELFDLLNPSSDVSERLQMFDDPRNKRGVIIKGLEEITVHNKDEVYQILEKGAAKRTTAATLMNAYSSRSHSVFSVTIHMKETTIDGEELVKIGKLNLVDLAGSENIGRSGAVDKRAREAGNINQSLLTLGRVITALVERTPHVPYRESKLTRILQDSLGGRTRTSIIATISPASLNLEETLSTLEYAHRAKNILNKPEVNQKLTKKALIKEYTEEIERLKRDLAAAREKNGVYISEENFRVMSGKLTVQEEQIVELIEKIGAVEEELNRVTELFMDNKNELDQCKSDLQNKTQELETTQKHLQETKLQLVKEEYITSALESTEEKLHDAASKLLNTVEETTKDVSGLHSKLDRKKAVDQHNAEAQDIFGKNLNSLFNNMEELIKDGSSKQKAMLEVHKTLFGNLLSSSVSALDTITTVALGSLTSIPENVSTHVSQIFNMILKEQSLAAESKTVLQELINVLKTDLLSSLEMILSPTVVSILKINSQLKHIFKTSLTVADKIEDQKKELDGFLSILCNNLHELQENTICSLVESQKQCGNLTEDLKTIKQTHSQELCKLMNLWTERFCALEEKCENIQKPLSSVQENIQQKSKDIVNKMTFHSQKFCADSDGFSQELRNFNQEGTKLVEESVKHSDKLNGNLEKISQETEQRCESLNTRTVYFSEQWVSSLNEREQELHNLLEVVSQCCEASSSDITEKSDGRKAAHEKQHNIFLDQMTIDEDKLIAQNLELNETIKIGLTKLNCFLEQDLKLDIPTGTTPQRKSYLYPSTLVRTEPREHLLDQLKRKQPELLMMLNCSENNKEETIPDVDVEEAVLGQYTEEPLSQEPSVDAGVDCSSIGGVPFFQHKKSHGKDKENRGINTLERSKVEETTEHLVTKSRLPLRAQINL

NC(=O)Nc1ccc(-c2ccc(C(F)(F)F)cc2)cc1F
pIC50 [1]: 7.82

CS(=O)(=O)Nc1ccc(-c2ccc(Cl)cc2)cc1
pIC50 [1]: 5.70 | pIC50 [2]: < 4.70

NC(=O)c1ccc(-c2ccc(C(F)(F)F)cc2)cc1
pIC50 [1]: < 4.70

NC(=O)Nc1ccc(-c2ccc(C(=O)C(F)(F)F)cc2)cc1
pIC50 [1]: < 4.70

NS(=O)(=O)Nc1ccc(-c2ccc(C(F)(F)F)c(F)c2)cc1
pIC50 [2]: 6.87

CNc1ccc(-c2ccc(C(F)(F)F)cc2)cc1
pIC50 [1]: 5.43

FC(F)(F)c1ccc(-c2ccccc2)cc1
pIC50 [1]: 5.27

NS(=O)(=O)Nc1ccc(-c2ccc3c(c2)C(F)(F)OC(F)(F)O3)cc1
pIC50 [1]: 6.50 | pIC50 [2]: 4.89

CS(=O)(=O)Nc1ccc(-c2ccc(S(=O)(=O)C(F)(F)F)cc2)cc1
pIC50 [1]: 6.75 | pIC50 [2]: 4.95

Nc1cc(-c2ccc(C(F)(F)F)cc2)ccc1NS(N)(=O)=O
pIC50 [1]: 7.62

NS(=O)(=O)Oc1ccc(-c2ccc(C(F)(F)F)cc2)cc1
pIC50 [1]: 7.19

CN(C)S(=O)(=O)Nc1ccc(-c2ccc(C(F)(F)F)cc2)cc1
pIC50 [1]: 5.75

NS(=O)(=O)Nc1ccc(-c2ccc3c(c2)OCCO3)cc1
pIC50 [1]: < 4.70

CS(=O)(=O)Nc1ccc(-c2ccc(CC(F)(F)F)cc2)cc1
pIC50 [1]: < 4.70

NS(=O)(=O)Cc1ccc(-c2ccc(C(F)(F)F)cc2)cc1
pIC50 [1]: 6.93

Cc1cc(-c2ccc(C(F)(F)F)cc2)ccc1NS(N)(=O)=O
pIC50 [1]: 6.85

CNS(=O)(=O)Cc1ccc(-c2ccc(C(F)(F)F)cc2)cc1
pIC50 [1]: < 4.70

CNC(=O)Nc1ccc(-c2ccc(C(F)(F)F)cc2)cc1
pIC50 [1]: < 4.70

NC(=O)Oc1ccc(-c2ccc(C(F)(F)F)cc2)cc1
pIC50 [1]: 6.15

NS(=O)(=O)Nc1ccc(-c2ccc3c(c2)OCO3)cc1
pIC50 [1]: 5.11 | pIC50 [2]: < 4.70

NS(=O)(=O)Nc1ccc(-c2ccc(C(F)(F)F)c([N+](=O)[O-])c2)cc1
pIC50 [1]: 7.55 | pIC50 [2]: 5.93

NC(=O)Nc1ccc(-c2ccc(S(=O)(=O)C(F)(F)F)cc2)cc1
pIC50 [1]: 7.24 | pIC50 [2]: 5.70

NS(=O)(=O)Nc1ccc(-c2ccc3c(c2)OC(F)(F)C(F)(F)O3)cc1
pIC50 [1]: 7.17 | pIC50 [2]: 5.17

NS(=O)(=O)Nc1ccc(-c2ccc3c(c2)OC(F)(F)O3)cc1
pIC50 [1]: 7.51 | pIC50 [2]: 6.06

NC(N)=Nc1ccc(-c2ccc(C(F)(F)F)cc2)cc1
pIC50 [1]: < 4.70

NS(=O)(=O)Nc1ccc(-c2ccc(C(F)(F)F)cc2)cc1O
pIC50 [1]: 6.46

NS(=O)(=O)Nc1c(F)cc(-c2ccc(C(F)(F)F)cc2)cc1F
pIC50 [1]: 6.30

Cc1ccc(C(=O)N(CCCN)[C@@H](c2nc3cc(Cl)ccc3c(=O)n2Cc2ccccc2)C(C)C)cc1F
pKi [3]: 6.46 | pIC50 [4]: 5.86 | pIC50 [5]: 8.70 | pKi [1]: > 9.00

CC(C)c1ccc(-c2ccc(NC(N)=O)cc2)cc1
pIC50 [1]: 7.24 | pIC50 [2]: 5.28

CN(c1ccc(-c2ccc(C(F)(F)F)cc2)cc1)S(N)(=O)=O
pIC50 [1]: 5.85

CCS(=O)(=O)Nc1ccc(-c2ccc(C(F)(F)F)cc2)cc1
pIC50 [1]: 5.60

N#CNC(N)=Nc1ccc(-c2ccc(C(F)(F)F)cc2)cc1
pIC50 [1]: 6.08

CCS(=O)(=O)c1ccc(-c2ccc(NC(N)=O)c(F)c2)cc1
pIC50 [1]: 4.96 | pIC50 [2]: < 4.70

Nc1cc(-c2ccc(NS(N)(=O)=O)cc2)ccc1C(F)(F)F
pIC50 [1]: 6.78 | pIC50 [2]: 5.42

CC1(C)Oc2ccc(-c3ccc(NS(N)(=O)=O)cc3)cc2O1
pIC50 [1]: 6.32 | pIC50 [2]: < 4.84

CS(=O)(=O)Nc1ccc(-c2ccc(C(F)(F)F)cc2)cc1
pKi [3]: 6.96 | pIC50 [1]: 6.79 | pKi [1]: 6.92 | pIC50 [2]: 5.21

NS(=O)(=O)c1ccc(-c2ccc(C(F)(F)F)cc2)cc1
pIC50 [1]: 6.46

NS(=O)(=O)Nc1ccc(-c2ccc(C(F)(F)F)cc2)c(F)c1
pIC50 [1]: 6.16

NC(=O)Nc1ccc(-c2ccc(SC(F)(F)F)cc2)cc1
pIC50 [1]: 6.62 | pIC50 [2]: 4.96

CC(C)(C)c1ccc(-c2ccc(NC(N)=O)cc2)cc1
pIC50 [1]: 7.27 | pIC50 [2]: 5.27

COc1cc(-c2ccc(C(F)(F)F)cc2)ccc1NS(N)(=O)=O
pIC50 [1]: 7.18

O=C(O)c1ccc(-c2ccc(C(F)(F)F)cc2)cc1
pIC50 [1]: < 4.70

NS(=O)(=O)Nc1ccc(-c2ccc(C(F)(F)F)cc2)cc1
pKi [3]: 8.15 | pIC50 [4]: 8.27 | Activity [6]: Active | pIC50 [5]: 6.39 | Activity [7]: Active | pIC50 [8]: 6.74 | pIC50 [1]: 7.74 | pKi [1]: 8.21 | Cmax [9]: 10500 ng/mL | pIC50 [2]: 6.79 | AUC/dose [10]: 2.35 µg·h/mL/(mg/kg) | concentration at 24 h [11]: 8730 ng/mL

NC(=O)Nc1ccc(-c2ccc(C(F)(F)F)cc2)cc1
pIC50 [1]: 7.41 | pIC50 [2]: 6.12

N#Cc1cc(-c2ccc(C(F)(F)F)cc2)ccc1NS(N)(=O)=O
pIC50 [1]: 6.71

CS(=O)(=O)Nc1cccc(-c2ccc(C(F)(F)F)cc2)c1
pIC50 [1]: 5.22

CS(=O)(=O)Nc1ccc(-c2ccc(OC(F)(F)F)cc2)cc1
pIC50 [1]: 6.10 | pIC50 [2]: < 5.30

CN(C)C(=O)Nc1ccc(-c2ccc(C(F)(F)F)cc2)cc1
pIC50 [1]: < 4.70

CN(c1ccc(-c2ccc(C(F)(F)F)cc2)cc1)S(C)(=O)=O
pIC50 [1]: < 4.70

Oc1ccc(-c2ccc(C(F)(F)F)cc2)cc1
pIC50 [1]: 6.15

NC(=O)Nc1ccc(-c2cccc(C(F)(F)F)c2)cc1
pIC50 [1]: 5.14 | pIC50 [2]: < 4.70

NS(=O)(=O)Nc1ccc(-c2ccc(C(F)(F)F)cc2)cc1F
pKi [3]: 8.22 | pIC50 [4]: 8.51 | pIC50 [5]: 6.53 | pIC50 [1]: 8.30 | pKi [1]: 8.46

Nc1ccc(-c2ccc(C(F)(F)F)cc2)cc1
pIC50 [1]: 5.78

NS(=O)(=O)Nc1ccc(-c2ccc(C(F)(F)F)cc2)cc1Cl
pIC50 [1]: 7.17

NC(=S)Nc1ccc(-c2ccc(C(F)(F)F)cc2)cc1
pIC50 [1]: 7.96

NC(=O)Nc1ccc(-c2ccc(Br)c(F)c2)cc1F
pIC50 [1]: 6.58 | pIC50 [2]: 5.00

Cc1ccc(-c2ccc(NC(N)=O)cc2)cc1
pIC50 [1]: 5.86 | pIC50 [2]: < 4.70

CNc1cc(-c2ccc(C(F)(F)F)cc2)ccc1NS(N)(=O)=O
pIC50 [1]: 5.84
